Assay results: ChEMBL document CHEMBL1221254, “Succinic acid amides as P2-P3 replacements for inhibitors of interleukin-1beta converting enzyme (ICE or caspase 1)” (Bioorg Med Chem Lett, 2010)
pIC50, pKi: −log10 of the molar value.

Experiments:
[1] = Selectivity ratio of human ICE to caspase 3
[2] = Selectivity ratio of human ICE to caspase 6
[3] = Selectivity ratio of human ICE to caspase 4
[4] = Selectivity ratio of human ICE to caspase 8
[5] = Oral bioavailability in Wistar rat at 25 mg/kg; format: ADME, organism-based; settings: in vivo
Method in brief: (§1)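 Wistar rats received 25 mg/kg orally in a vehicle of 10% DMSO, 11.25% Trappsol and D5W. Compound was measured in blood by LC/MS.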

Homo sapiens = organism: Homo sapiens; test: Half life in human plasma
Mus musculus = test: Reduction of IL1-beta level in human PBMC cells xenografted SCID mouse at 3 mg/kg, iv after 2 hrs; format: functional; set-up: scale not given: the % may be the effect or the level left
Method in brief: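 huSCID model: SCID mice were injected with human PBMC 15 min before the start. At time zero they received LPS at 5 mg/kg iv. Compound was given at 3 mg/kg iv, and mice were bled at 2 h.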

PBMC = test: Inhibition of LPS-induced IL1-beta production in human PBMC by ELISA; format: functional, cell-based
Method in brief: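 Human PBMC were suspended in RPMI 1640 with glutamine, penicillin, streptomycin and 2% human AB serum, at 10^6 cells per well. Cells were stimulated overnight with 10 ng/mL LPS, with or without inhibitor. Mature IL-1β in the harvested medium was measured by ELISA.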

Caspase-1 [6] = biological target: T1, Caspase-1 (Mus musculus, UniProt P29452); test: Inhibition of mouse ICE
T1 sequence (P29452 whole entry): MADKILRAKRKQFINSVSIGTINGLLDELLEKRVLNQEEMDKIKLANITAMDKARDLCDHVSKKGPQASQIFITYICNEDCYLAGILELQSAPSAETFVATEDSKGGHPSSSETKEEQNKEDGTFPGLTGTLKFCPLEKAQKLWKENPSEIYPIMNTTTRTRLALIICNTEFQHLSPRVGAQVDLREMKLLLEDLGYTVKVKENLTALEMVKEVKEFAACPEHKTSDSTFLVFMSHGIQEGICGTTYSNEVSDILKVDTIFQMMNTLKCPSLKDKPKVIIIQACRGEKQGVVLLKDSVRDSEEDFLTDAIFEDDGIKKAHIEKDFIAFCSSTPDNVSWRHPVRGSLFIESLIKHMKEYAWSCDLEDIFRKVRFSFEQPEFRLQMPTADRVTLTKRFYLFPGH

Caspase-1 [7] = biological target: T2, Caspase-1 (Homo sapiens, UniProt P29466); test: Inhibition of human ICE
T2 sequence (P29466 whole entry): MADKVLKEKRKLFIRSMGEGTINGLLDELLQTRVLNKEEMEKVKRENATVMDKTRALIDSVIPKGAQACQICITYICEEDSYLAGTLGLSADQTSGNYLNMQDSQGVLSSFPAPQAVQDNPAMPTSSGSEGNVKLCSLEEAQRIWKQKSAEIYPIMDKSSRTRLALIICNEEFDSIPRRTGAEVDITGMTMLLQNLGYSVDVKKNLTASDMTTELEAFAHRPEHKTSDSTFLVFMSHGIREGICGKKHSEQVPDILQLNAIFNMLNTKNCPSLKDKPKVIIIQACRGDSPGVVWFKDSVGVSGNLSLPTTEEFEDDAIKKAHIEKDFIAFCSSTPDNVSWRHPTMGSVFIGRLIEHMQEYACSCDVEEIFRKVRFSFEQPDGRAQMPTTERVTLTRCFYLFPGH

[8] = Half life in Wistar rat at 25 mg/kg, po; format: ADME, organism-based; set-up: dose 25 mg/kg, route oral; settings: in vivo; method in brief: as §1

SMILES | Selectivity ratio [1] | Selectivity ratio [2] | Selectivity ratio [3] | Selectivity ratio [4] | bioavailability [5] [%] | half-life (Homo sapiens) [h] | Activity (Mus musculus) [%] | pIC50 (PBMC) | pKi (Caspase-1 [6]) | pIC50 (Caspase-1 [7]) | half-life [8] [h] | pKi (Caspase-1 [7])
CCCO[C@@H]1OC(=O)C[C@@H]1NC(=O)[C@@H](CC(=O)NCCc1cccc2ncccc12)C(C)C | > 200 | > 200 | > 200 | > 200 | 9 | 2 |  |  |  |  |  | 
Cc1nc2ccccc2n1CCNC(=O)C[C@H](C(=O)N[C@H](C=O)CC(=O)O)C(C)C |  |  |  |  |  |  | 68 | 5.54 | 7.73 | 7.62 |  | 
CCOC1OC(=O)C[C@@H]1NC(=O)[C@@H](CC(=O)NCCc1c(C)[nH]c2ccccc12)C(C)C (some centres not stated) | > 200 | > 200 | > 200 | > 200 |  |  |  |  |  |  | 1.27 | 
CC(C)[C@H](CC(=O)NCCc1cccc2ncccc12)C(=O)N[C@H](C=O)CC(=O)O |  |  |  |  |  |  | 52 | 6.19 | 7.84 | 8.24 |  | 8.74
CCO[C@@H]1OC(=O)CC1NC(=O)[C@@H]1CCCN2C(=O)CC[C@H](NC(=O)c3nccc4ccccc34)C(=O)N12 (some centres not stated) | > 200 | > 200 | > 200 | > 200 |  |  |  |  |  |  | 0.87 | 
CCOC1OC(=O)C[C@@H]1NC(=O)[C@@H](CC(=O)NCCn1c(C)nc2ccccc21)C(C)C (some centres not stated) | > 200 | > 200 | > 200 | > 200 |  |  |  |  |  |  | 1.6 | 
Cc1[nH]c2ccccc2c1CCNC(=O)C[C@H](C(=O)N[C@H](C=O)CC(=O)O)C(C)C |  |  |  |  |  |  | 54 | 5.82 | 7.87 | 7.74 |  | 8.89
CCOC1OC(=O)C[C@@H]1NC(=O)[C@@H](CC(=O)NCCc1cccc2ncccc12)C(C)C (some centres not stated) | > 200 | > 200 | > 200 | > 200 |  |  |  |  |  |  | 0.87 | 
CC(C)[C@H](CC(=O)NCCc1cccc2ncccc12)C(=O)N[C@H]1CC(=O)O[C@@H]1OC1CCCC1 | > 200 | > 200 | > 200 | > 200 | 5 | 5.1 |  |  |  |  |  | 
O=C[C@H](CC(=O)O)NC(=O)[C@@H]1CCCN2C(=O)CC[C@H](NC(=O)c3nccc4ccccc34)C(=O)N12 [VRT-18858] |  |  |  |  |  |  | 62 | 6.42 | 8.15 | 8.47 |  | 9.22
CCCO[C@H]1OC(=O)C[C@@H]1NC(=O)[C@@H](CC(=O)NCCc1cccc2ncccc12)C(C)C | > 200 | > 200 | > 200 | > 200 | 35 | 10 |  |  |  |  |  | 
CCO[C@@H]1OC(=O)C[C@@H]1NC(=O)[C@@H](CC(=O)NCCc1cccc2ncccc12)C(C)C | > 200 | > 200 | > 200 | > 200 | 25 | 0.87 |  |  |  |  |  | 
CC(=O)N[C@@H](Cc1ccc(O)cc1)C(=O)N[C@H](C(=O)N[C@@H](C)C(=O)N[C@H](C=O)CC(=O)O)C(C)C | > 200 | > 200 | > 200 | > 200 |  |  | 69 | 5.92 | 8.05 | 7.77 |  | 9.15
